# High-throughput results from PubChem BioAssay.
# AP ELISA ortho: orthogonal test for alternative complement pathway inhibitors; Human serum alternative complement pathway, LPS-coated ELISA, C3 deposition; tested in compound mixtures; inhibition, % at 5 µM; actives 0.08% (n = 62,000);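 active = inhibition above 30% in each of the two pooled mixtures holding the compound, so the lower value exceeds 30%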;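 note: 0% = serum in Mg-EGTA without compound and 100% = EDTA serum blank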
#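 Assay system: Human serum alternative complement pathway, C3 deposition on LPS-coated wells | Incubation: 1 h serum-compound exposure at 37 °C | Doses: 5 µM per compound in ten-compound mixtures | Read-out: Percent inhibition | Technique: ELISA with HRP anti-human C3 antibody, TMB substrate, absorbance 450 nm | Replication: Two pool placements per compound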
# M1 agonist: activates the M1 muscarinic receptor; CHO-M1 cells, Fluo-4 calcium fluorescence, agonist mode; active compounds read high; B-score at 10 µM; actives 3% (n = 64,000);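 active = fluorescence rise, raw or as B-score row- and column-corrected plate score, outside the 99.7% band of its plate's samples, either direction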
# M1 antagonist: blocks the rat M1 muscarinic receptor response to acetylcholine. P08482. CHO-M1 cells, Fluo-4 calcium, ACh EC80 antagonist mode; active compounds read low. B-score at 10 µM. actives 3.4% (n = 64,000);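 active = calcium fluorescence response, raw or row-and-column corrected B-score, differing from the plate sample mean either way at a set confidence level, mostly lower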
# Target sequence (P08482 whole entry, looked up): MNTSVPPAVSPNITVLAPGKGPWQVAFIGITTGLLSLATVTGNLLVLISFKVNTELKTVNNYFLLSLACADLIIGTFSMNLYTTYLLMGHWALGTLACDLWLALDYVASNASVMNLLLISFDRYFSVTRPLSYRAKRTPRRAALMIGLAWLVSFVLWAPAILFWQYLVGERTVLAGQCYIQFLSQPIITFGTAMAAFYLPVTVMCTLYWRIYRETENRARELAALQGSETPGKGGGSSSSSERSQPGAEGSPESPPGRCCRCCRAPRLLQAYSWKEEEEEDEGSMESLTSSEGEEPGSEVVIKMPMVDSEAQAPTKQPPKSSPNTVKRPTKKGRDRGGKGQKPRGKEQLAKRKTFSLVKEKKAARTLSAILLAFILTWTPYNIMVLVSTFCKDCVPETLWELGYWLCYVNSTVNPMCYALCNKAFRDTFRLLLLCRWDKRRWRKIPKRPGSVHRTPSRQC
# mHtt clearance: mutant huntingtin protein clearance; HeLa Exon1htt(103Q)mCFP, aggregate imaging; zero = plate's median compound well; inhibition, % at 1.5 µM; actives 0.42% (n = 47,000); AID 853;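 active = inhibition of aggregate fluorescence above about 70%, also judged a hit by eye on the cell image, limit read from the data, passing the limit was not always enough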;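 note: cells exposed to compound for three days before fixation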
# D1 allo mod: D1 dopamine receptor (human) allosteric modulation; P21728; B-score at 10 µM; HEK293 D1, CRE-luciferase, dopamine EC30 potentiation; actives deviate in either direction; AID 641; actives 5.9% (n = 58,000);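 active = luminescence count or its row- and column-corrected plate score outside the 99.7% band of the plate's sample wells, on either side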
# * = called active by the depositor; ? = inconclusive; / = no result given. Rows were chosen to be rich in hits. Some 9% of all compounds tested hit in one or more screens of this group.
SMILES,AP ELISA ortho,M1 agonist,M1 antagonist,mHtt clearance,D1 allo mod
COC(=O)CN(c1ccc(F)cc1)S(=O)(=O)c1ccc2c(c1)OCCO2,-8,-0.1,0.19,/,-0.8
CCOC(=O)c1c(C)[nH]c(C(=O)COC(=O)c2ccc(F)c(S(=O)(=O)N3CCOCC3)c2)c1C,8,-0.83,0.16,/,0.44
Cc1ccc(C2CC(c3ccccc3OC(F)F)Nc3ncnn32)cc1 (centres undefined),19,0.84,1.3*,-21,1.5
COC(=O)c1ccccc1NC(=O)CC(NCc1ccccc1)C(=O)O (centres undefined),4,-0.43,-0.22,3,2.4*
COCCn1c(C)cc(C(=O)COC(=O)c2n[nH]c3ccccc23)c1C,12,-2,-0.11,/,-8.4*
COc1ccc(/C(O)=C2/C(=O)C(=O)N(CCCN(C)C)C2c2cccc(Cl)c2)cc1OC (centres undefined),/,-0.66,-0.29,/,-0.27
CCOC(=O)N1CCN(S(=O)(=O)c2ccc3c(c2)SCC(=O)N3)CC1,7,-0.29,-1.3,-23,-0.27
Cc1ccnc(Nc2nc3ccccc3o2)n1,19,0.36,0.49,/,-4.4*
Clc1ccc(Cl)c(OCc2cc(-c3ccccc3Cl)on2)c1,/,/,/,2,/
Cc1ccc(C)c(NC(=O)C2CC(O)CN2C(=O)OCc2ccccc2)c1 (centres undefined),5,0.27,0.59,-98,-0.86
C=C(C)Cn1c(NCCOC)nc2c1c(=O)[nH]c(=O)n2C,3,0.012,-0.053,-41,-0.45
CC(=O)Nc1ccccc1NC(=O)C(F)(F)F,22,-0.45,1.8*,21,0.22
CCCN1CCCc2cc(CN)ccc21,2,5.7*,-0.87,/,0.014
CC1CCN(Cc2nc3c(c(=O)n(C)c(=O)n3C)n2Cc2c(F)cccc2Cl)CC1,/,0.02,0.38,-86,0.56
CCSc1nnc(-c2ccc(Cl)cc2Cl)o1,17,0.07,2*,/,0.39
CC(=O)Oc1ccc(CCC(C)OC(C)=O)cc1 (centres undefined),12,0.099,0.48,-33,-0.066
CCOc1ccc2[nH]c(=O)c(CN(Cc3nnnn3Cc3ccco3)C3CCCCC3)cc2c1,5,3.6*,-1.5,3,/
Cc1cc(C(=O)CSc2nnc(-c3cccs3)o2)c(C)n1-c1ccccc1,3,-0.44,0.86,/,-3.6*
Nc1ccc(C(=O)OCCCc2nc3ccccc3[nH]2)cc1,5,0.32,0.86*,/,-0.67
C=CCn1c(SCC(=O)Nc2ncc(Cc3cc(Cl)ccc3Cl)s2)nnc1-c1ccncc1,/,/,/,21,/
COc1cccc(C2c3c(oc4ccc(Cl)cc4c3=O)C(=O)N2c2cc(C)on2)c1OC (centres undefined),10,-0.62,-0.37,2,-0.03
CC(c1ccco1)N(C(=O)COc1ccc(Cl)cc1Cl)c1ccccn1 (centres undefined),-6,1.6,-1.8,-10,-7.3*
CCCCn1c(SCC(=O)N2CCCc3ccccc32)nc2c1c(=O)n(C)c(=O)n2C,11,9.7*,-0.034,/,0.39
CC(C)Cn1c(-c2ccccc2)nc2ccccc2c1=O,/,/,/,13,/
COc1ccccc1OCC(O)Cn1c(=N)n(Cc2ccccc2)c2ccccc21 (centres undefined),/,0.19,0.0072,-45,-4.7*
SMILES,AP ELISA ortho,M1 agonist,M1 antagonist,mHtt clearance,D1 allo mod
Cc1ccc(-n2ncc3c(N4CCCC4)ncnc32)c(C)c1,/,0.18,-0.18,7,/
CCOc1cccc(OCCCNCCCOC)c1,21,0.41,-0.04,40,-0.36
Cc1ccc(NC(=O)c2ccccc2)s1,-16,0.56,-0.2,-8,-5.2*
Cc1ccccc1COc1ccc(/C(O)=C2/C(=O)C(=O)N(CCCn3ccnc3)C2c2ccco2)cc1 (centres undefined),/,-0.004,-0.3,/,/
O=C(OCc1nnc(-c2ccccc2)o1)c1ccc(S(=O)(=O)NCc2ccco2)cc1,-7,-0.86,0.099,71*,-0.06
Clc1cccc2sc(N3CCCCC3)nc12,16,1.5,-0.72,-7,0.62
Cc1ccc(-c2nc(CS(=O)CC(=O)NC3CCC(C)CC3)c(C)o2)cc1 (centres undefined),24,-1.3,0.28,/,0.096
CCOC(=O)C1CCCN(S(=O)(=O)c2cc(OCC(N)=O)c(C)cc2Cl)C1 (centres undefined),13,-1.7,-0.23,71*,0.12
COc1ccc2ccccc2c1CN1CCN(C)CC1,0,-1.9,-0.36,/,-2.4*
Fc1ccc(-c2nnc(-c3ccc(Cl)cc3Cl)o2)cc1,9,-0.31,1.5,-94,-2.9*
CCSc1nsc(SCC)c1C(N)=O,5,0.49,0.015,?,0.87
